Series [1] is described as follows: Antitumor activity in high alert medicated patient derived human GBM1 cells xenografted in immunodeficient nude mouse model assessed as change in tumor volume at 50 mg/kg,ip QD and measured after 11 days relative to control. The format is functional. The settings on record: time 11 day. The method, boiled down: (§1)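 Female athymic nude mice bearing subcutaneous GBM1-HAM PDX fragments (20 mm³); treatment began day 11 post-implant at tumour volumes 75-196 mm³, 10 per group. Compound i.p. daily in cyclodextrin vehicle (17 days alone, 27 days in combination); temozolomide 42 mg/kg p.o. daily for 5 days in PBS/glucose/Tween 80. Calliper volumes three times weekly; body weight and clinical signs monitored.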
(In general: In xenograft studies the graft and the host belong to different species.)

Series [2] is described as follows: Antitumor activity in high alert medicated patient derived human GBM1 cells xenografted in immunodeficient nude mouse model assessed as T/C ratio at 20 mg/kg,ip QD cotreatment with Temozolomide at 42 mg/kg,po QD and measured after 11 days. Conditions: time 11 day. Type of series: functional. In short, it runs like this: as §1
Series [3] can be described thus: Drug uptake in human hTERT-RPE1 cells assessed as drug co-localization with OSBP perinuclear region of cell incubated for 30 mins by immunofluorescence analysis. The format is ADME, cell-based. The settings on record: tert-rpe1, 0.5 h. The method, boiled down: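 hTERT-RPE-1 cells incubated 30 min with compound, then fixed (4% paraformaldehyde, 0.1% glutaraldehyde, 10 min), quenched with 50 mM NH₄Cl and permeabilized in saponin 0.05%/BSA 0.2%. Immunolabeled for OSBP and TGN-46. Compound imaged directly by UV-adapted widefield fluorescence (excitation 330, emission 410 nm).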

The nature of series [4]: Antitumor activity in high alert medicated patient derived human GBM1 cells xenografted in immunodeficient nude mouse model assessed as change in tumor volume at 20 mg/kg,ip QD cotreatment with Temozolomide at 42 mg/kg,po QD and measured after 11 days relative to control. Conditions: time 11 day. The format is functional. In short, it runs like this:
as §1

Series [5] is described as follows: Metabolic stability in mouse plasma assessed as compound remaining at 5 uM and measured after 120 mins by UPLC-MS/MS analysis. Type of series: ADME, cell-free. Conditions: read-out: Stability. In short, it runs like this:
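Male mouse plasma at 37 °C with compound added from a 5 µM solution […]. Sampled at 0, 15, 30, 45, 60 and 120 min, quenched with acetonitrile and read by LC-MS/MS (MRM) in duplicate. Procaine positive control. Remaining % and t1/2 derived from MRM area relative to t = 0.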

In series [6] the target is T1, mTORC1 (Homo sapiens) (UniProt P42345+Q8N122+Q9BVC4). As to the kind of experiment: Inhibition of mTORC1 signalling in human U-87 MG cells assessed as decrease in S6 phosphorylation at S240/244 residue at 0.05 to 1 uM incubated for 48 hrs by Western blot analysis. The format is cell-based. In short, it runs like this:
(§2)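 U-87 MG cells cultured two days, then exposed 48 h to increasing doses. Lysed in RIPA with protease inhibitors; 5 µg protein run on 4-20% SDS gels and transferred to PVDF. Probed for phospho/total AKT, S6, S6K, P62 and LC3, detected by ECL. Band intensities normalized to β-actin.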
For orientation: In western blotting, separated proteins are transferred to a membrane and probed.

Series [7] addresses T2, Oxysterol-binding protein 1 (Homo sapiens) (UniProt P22059).
T2 sequence (whole entry): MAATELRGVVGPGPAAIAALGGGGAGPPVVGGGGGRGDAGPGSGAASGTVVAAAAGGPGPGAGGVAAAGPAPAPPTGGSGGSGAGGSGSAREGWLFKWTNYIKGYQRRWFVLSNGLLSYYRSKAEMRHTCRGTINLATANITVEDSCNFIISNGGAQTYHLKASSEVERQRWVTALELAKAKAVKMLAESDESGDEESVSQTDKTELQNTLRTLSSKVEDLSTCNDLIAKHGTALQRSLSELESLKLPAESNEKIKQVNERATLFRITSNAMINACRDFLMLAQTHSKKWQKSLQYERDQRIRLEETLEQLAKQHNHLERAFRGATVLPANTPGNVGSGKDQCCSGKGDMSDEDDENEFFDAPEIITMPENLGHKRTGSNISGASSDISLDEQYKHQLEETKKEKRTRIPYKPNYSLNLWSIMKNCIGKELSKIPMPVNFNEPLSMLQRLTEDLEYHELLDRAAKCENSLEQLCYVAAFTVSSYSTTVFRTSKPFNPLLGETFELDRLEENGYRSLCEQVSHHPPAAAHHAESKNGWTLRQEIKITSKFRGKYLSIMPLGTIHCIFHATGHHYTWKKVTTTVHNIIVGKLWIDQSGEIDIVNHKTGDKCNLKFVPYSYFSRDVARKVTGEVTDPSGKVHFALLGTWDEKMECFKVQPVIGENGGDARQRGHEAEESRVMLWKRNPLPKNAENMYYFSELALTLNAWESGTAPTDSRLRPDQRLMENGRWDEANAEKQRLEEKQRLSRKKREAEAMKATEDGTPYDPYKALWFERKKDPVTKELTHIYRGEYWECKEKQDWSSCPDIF
As to the kind of experiment: Inhibition of human OSBP in human hTERT-RPE1 cells co-transfected with GFP-P4MSidM and TagBFP-betaGalT1 assessed as increase in PI4P at TGN by measuring GFP-P4M fluorescence and measured after 50 mins by immunofluorescence analysis. Type of series: cell-based. The method, boiled down:
(§3)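 hTERT-RPE-1 cells electroporated with GFP-P4M^SidM (PI4P probe) and TagBFP-βGalT1, plated 18-24 h. Timelapse confocal imaging at 37 °C after compound addition, with P4M-GFP intensity at the TGN tracked over time and compared before and 50 min after addition. Mean of 4 to 6 independent experiments ± SEM.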

The target in series [8] is T2, Oxysterol-binding protein 1 (Homo sapiens). As to the kind of experiment: Inhibition of human OSBP in human hTERT-RPE1 cells co-transfected with GFP-P4MSidM and TagBFP-betaGalT1 assessed as half life for inhibition of PI4P transfer by OBSP by immunofluorescence analysis. The format is cell-based. The method, boiled down: as §3
A short description of series [9]: Antitumor activity in high alert medicated patient derived human GBM1 cells xenografted in immunodeficient nude mouse model assessed as T/C ratio at 50 mg/kg,ip QD and measured after 9 to 11 days. The format is functional. The settings on record: time 9-11 day. The method, boiled down: as §1
Series [10] is described as follows: Toxicity in immunodeficient nude mouse model xenografted with high alert medicated patient derived human GBM1 cells assessed as clinical symptoms at 50 mg/kg,ip QD for 17 days. Type of series: organism-based. The settings on record: in vivo, 408 h, time 17 day. The method, boiled down: as §1
Series [11] is described as follows: Toxicity in immunodeficient mouse assessed as body weight change at 100 mg/kg,ip QD for 5 days. The format is organism-based. Conditions: in vivo, 120 h, time 5 day.
A short description of series [12]: Toxicity in immunodeficient nude mouse model xenografted with high alert medicated patient derived human GBM1 cells assessed as clinical symptoms at 20 mg/kg,ip QD for 27 days cotreatment with Temozolomide at 42 mg/kg,po QD for 5 days. Type of series: organism-based. The settings on record: in vivo, 648 h, time 27 day. The method, boiled down:
as §1

Series [13] deals with T1, mTORC1 (Homo sapiens). In words: Inhibition of mTORC1 signalling in human U-87 MG cells assessed as decrease in S6K phosphorylation at T389 residue at 0.05 to 1 uM incubated for 48 hrs by Western blot analysis. Type of series: cell-based. In short, it runs like this: as §2
The nature of series [14]: Antitumor activity in high alert medicated patient derived human GBM1 cells xenografted in immunodeficient nude mouse model assessed as T/C ratio at 50 mg/kg,ip QD cotreatment with Temozolomide at 42 mg/kg,po QD and measured from 9 to 11 days. Type of series: functional. The settings on record: time 9-11 day. The method, boiled down:
as §1

Series [15] in a line: Toxicity in immunodeficient mouse assessed as clinical symptoms at 100 mg/kg,ip QD for 5 days. Conditions: in vivo, 120 h, time 5 day. Type of series: organism-based.
Series [16] is described as follows: Antitumor activity in high alert medicated patient derived human GBM1 cells xenografted in immunodeficient nude mouse model assessed as tumor growth inhibition at 50 mg/kg,ip QD and measured after 9 to 11 days. Type of series: functional. The method, boiled down:
as §1

The source made the active and inactive calls. No cut-off for these calls is given here.

What is called T/C is the ratio of treated to control.

T1 sequence (Q8N122 whole entry, looked up, other chains not shown): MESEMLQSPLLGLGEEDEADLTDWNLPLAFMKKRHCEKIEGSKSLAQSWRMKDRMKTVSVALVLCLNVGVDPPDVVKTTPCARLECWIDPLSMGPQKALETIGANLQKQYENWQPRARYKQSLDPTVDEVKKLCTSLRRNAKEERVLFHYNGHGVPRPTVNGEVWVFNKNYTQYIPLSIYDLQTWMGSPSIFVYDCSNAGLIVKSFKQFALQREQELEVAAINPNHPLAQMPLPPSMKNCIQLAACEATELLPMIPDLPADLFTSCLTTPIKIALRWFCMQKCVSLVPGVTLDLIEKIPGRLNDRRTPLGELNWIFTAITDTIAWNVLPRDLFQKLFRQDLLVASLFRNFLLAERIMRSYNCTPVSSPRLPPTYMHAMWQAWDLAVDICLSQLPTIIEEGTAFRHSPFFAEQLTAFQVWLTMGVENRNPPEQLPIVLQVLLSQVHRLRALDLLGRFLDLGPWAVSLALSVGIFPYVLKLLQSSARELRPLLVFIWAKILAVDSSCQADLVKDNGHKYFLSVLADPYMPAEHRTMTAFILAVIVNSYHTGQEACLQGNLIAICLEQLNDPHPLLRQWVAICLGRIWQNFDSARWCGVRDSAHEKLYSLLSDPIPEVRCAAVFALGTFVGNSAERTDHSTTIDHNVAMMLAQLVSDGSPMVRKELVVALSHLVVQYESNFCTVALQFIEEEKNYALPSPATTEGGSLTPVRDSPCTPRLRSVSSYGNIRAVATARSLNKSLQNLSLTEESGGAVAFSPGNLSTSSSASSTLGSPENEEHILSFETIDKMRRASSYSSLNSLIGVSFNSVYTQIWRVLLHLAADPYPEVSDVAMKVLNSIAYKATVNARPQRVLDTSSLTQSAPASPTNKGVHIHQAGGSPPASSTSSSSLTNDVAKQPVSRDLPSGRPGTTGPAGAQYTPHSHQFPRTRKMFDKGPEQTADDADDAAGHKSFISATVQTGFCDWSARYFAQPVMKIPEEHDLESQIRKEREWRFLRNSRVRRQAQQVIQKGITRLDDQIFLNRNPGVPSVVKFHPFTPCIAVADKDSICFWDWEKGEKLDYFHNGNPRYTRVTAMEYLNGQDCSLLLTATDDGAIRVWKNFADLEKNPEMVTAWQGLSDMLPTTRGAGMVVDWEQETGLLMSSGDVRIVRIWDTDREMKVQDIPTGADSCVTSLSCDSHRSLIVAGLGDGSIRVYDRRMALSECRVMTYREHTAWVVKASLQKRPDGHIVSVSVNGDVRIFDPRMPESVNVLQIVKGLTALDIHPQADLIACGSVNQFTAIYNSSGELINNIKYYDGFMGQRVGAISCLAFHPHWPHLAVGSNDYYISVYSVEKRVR
T1 sequence (Q9BVC4 whole entry, looked up, other chains not shown): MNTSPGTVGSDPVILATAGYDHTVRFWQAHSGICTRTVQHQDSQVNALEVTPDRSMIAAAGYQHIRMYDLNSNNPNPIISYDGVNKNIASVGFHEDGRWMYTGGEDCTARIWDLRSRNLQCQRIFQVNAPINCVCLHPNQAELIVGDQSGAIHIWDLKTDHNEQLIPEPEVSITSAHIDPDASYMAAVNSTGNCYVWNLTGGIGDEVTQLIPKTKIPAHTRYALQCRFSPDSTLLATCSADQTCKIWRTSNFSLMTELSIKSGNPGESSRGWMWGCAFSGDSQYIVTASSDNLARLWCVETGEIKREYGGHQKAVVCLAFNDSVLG

Consider `CC1(C)CCc2c(O)cc(/C=C/c3cc(O)c4c(c3)C[C@@H]3C(C)(C)[C@H](OC=O)CC[C@@]3(C)O4)cc2O1`, for which the Activity was 625.61% in [1]; 396.24% in series [4]; “Non-Toxic” in series [10]; “Non-Toxic” in series [11]; “Non-Toxic” in [12]; “Non-Toxic” in series [15]. Further, the T/C is 49.91% in series [2], 70.05% in series [9] and 41.43% in series [14]. Further, the Drug uptake result in series [3] was “Active”. The remaining at 2 h, 5 µM in series [5] is 20.2%. Besides, the inhibition result at mTORC1 (Homo sapiens) [6] and at mTORC1 (Homo sapiens) [13] was “Dose-Dependent Effect” in each case. Besides, in [7], the inhibition result is “Active”. Further, in series [8], the T1/2 came to 25 min. The TGDI at 50 mg/kg in series [16] was 1.37%.

For the origin of these results see ChEMBL document CHEMBL5370602, “Structure-Based Design of a Lead Compound Derived from Natural Schweinfurthins with Antitumor Properties That Target Oxysterol-Binding Protein” (J Med Chem, 2023).
